Test system: U2OS
Assay: Multiplex assay against U2OS
Type: toxicity, cell-based
Conditions: human
How it was run: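 Live cells were stained at seeding with Hoechst33342, BioTracker Green Microtubule Cytoskeleton Dye, MitoTracker Red and Annexin V Alexa Fluor 680, then imaged on a CQ1 microscope at 37°C and 5% CO2 after compound addition. CellPathfinder machine-learning gating split cells into Hoechst high-intensity objects or normal cells. Normal cells were split into healthy, pyknosed or fragmented nuclei, and pyknosed cells into mitotic or apoptotic. Tubulin, mitochondrial-mass and membrane-permeability phenotypes are per cents of healthy-nucleus cells.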

[1] = 12 h, 1 µM, compound concentration 1 uM, replicate 1
[2] = 12 h, 1 µM, compound concentration 1 uM, replicate 2
[3] = 12 h, 10 µM, compound concentration 10 uM, replicate 1
[4] = 12 h, 10 µM, compound concentration 10 uM, replicate 2
[5] = 24 h, 1 µM, compound concentration 1 uM, replicate 1
[6] = 24 h, 1 µM, compound concentration 1 uM, replicate 2
[7] = 24 h, 10 µM, compound concentration 10 uM, replicate 1
[8] = 24 h, 10 µM, compound concentration 10 uM, replicate 2
[9] = 48 h, 1 µM, compound concentration 1 uM, replicate 1
[10] = 48 h, 1 µM, compound concentration 1 uM, replicate 2
[11] = 48 h, 10 µM, compound concentration 10 uM, replicate 1
[12] = 48 h, 10 µM, compound concentration 10 uM, replicate 2

COc1cc(NC(=O)CCN2CCC(OC(=O)Nc3ccccc3-c3ccccc3)CC2)c(Cl)cc1CNC[C@H](O)c1ccc(O)c2[nH]c(=O)ccc12 [BATEFENTEROL]
Population Apoptotic (%) [1]: 68%
Population Fragmented Nuclei (%) [1]: 29%
Population Healthy Nuclei (%) [1]: 49%
Population Hoechst High Intensity Objects (%) [1]: 4%
Population Membrane Permeable-Phenotype (%) [1]: 5%
Population Mitochondria Different-Phenotype (%) [1]: 5%
Population Mitotic Cells (%) [1]: 31%
Population Normal (%) [1]: 95%
Population Pyknosed Nuclei (%) [1]: 21%
Population Tubulin-Different-Phenotype (%) [1]: 4%
Total Cell Count [1]: 159
Population Apoptotic (%) [2]: 85%
Population Fragmented Nuclei (%) [2]: 14%
Population Healthy Nuclei (%) [2]: 78%
Population Hoechst High Intensity Objects (%) [2]: 1%
Population Membrane Permeable-Phenotype (%) [2]: 9%
Population Mitochondria Different-Phenotype (%) [2]: 6%
Population Mitotic Cells (%) [2]: 14%
Population Normal (%) [2]: 98%
Population Pyknosed Nuclei (%) [2]: 7%
Population Tubulin-Different-Phenotype (%) [2]: 7%
Total Cell Count [2]: 98
Population Apoptotic (%) [3]: 72%
Population Fragmented Nuclei (%) [3]: 37%
Population Healthy Nuclei (%) [3]: 44%
Population Hoechst High Intensity Objects (%) [3]: 6%
Population Membrane Permeable-Phenotype (%) [3]: 60%
Population Mitochondria Different-Phenotype (%) [3]: 67%
Population Mitotic Cells (%) [3]: 27%
Population Normal (%) [3]: 93%
Population Pyknosed Nuclei (%) [3]: 18%
Population Tubulin-Different-Phenotype (%) [3]: 75%
Total Cell Count [3]: 196
Population Apoptotic (%) [4]: 88%
Population Fragmented Nuclei (%) [4]: 18%
Population Healthy Nuclei (%) [4]: 59%
Population Hoechst High Intensity Objects (%) [4]: 7%
Population Membrane Permeable-Phenotype (%) [4]: 57%
Population Mitochondria Different-Phenotype (%) [4]: 95%
Population Mitotic Cells (%) [4]: 11%
Population Normal (%) [4]: 92%
Population Pyknosed Nuclei (%) [4]: 22%
Population Tubulin-Different-Phenotype (%) [4]: 97%
Total Cell Count [4]: 82
Population Apoptotic (%) [5]: 74%
Population Fragmented Nuclei (%) [5]: 27%
Population Healthy Nuclei (%) [5]: 55%
Population Hoechst High Intensity Objects (%) [5]: 2%
Population Membrane Permeable-Phenotype (%) [5]: 9%
Population Mitochondria Different-Phenotype (%) [5]: 9%
Population Mitotic Cells (%) [5]: 25%
Population Normal (%) [5]: 97%
Population Pyknosed Nuclei (%) [5]: 17%
Population Tubulin-Different-Phenotype (%) [5]: 5%
Total Cell Count [5]: 182
Population Apoptotic (%) [6]: 100%
Population Fragmented Nuclei (%) [6]: 12%
Population Healthy Nuclei (%) [6]: 75%
Population Hoechst High Intensity Objects (%) [6]: 1%
Population Membrane Permeable-Phenotype (%) [6]: 5%
Population Mitochondria Different-Phenotype (%) [6]: 6%
Population Mitotic Cells (%) [6]: 0%
Population Normal (%) [6]: 98%
Population Pyknosed Nuclei (%) [6]: 11%
Population Tubulin-Different-Phenotype (%) [6]: 2%
Total Cell Count [6]: 103
Population Apoptotic (%) [7]: 79%
Population Fragmented Nuclei (%) [7]: 38%
Population Healthy Nuclei (%) [7]: 38%
Population Hoechst High Intensity Objects (%) [7]: 4%
Population Membrane Permeable-Phenotype (%) [7]: 32%
Population Mitochondria Different-Phenotype (%) [7]: 59%
Population Mitotic Cells (%) [7]: 20%
Population Normal (%) [7]: 95%
Population Pyknosed Nuclei (%) [7]: 22%
Population Tubulin-Different-Phenotype (%) [7]: 44%
Total Cell Count [7]: 199
Population Apoptotic (%) [8]: 73%
Population Fragmented Nuclei (%) [8]: 29%
Population Healthy Nuclei (%) [8]: 42%
Population Hoechst High Intensity Objects (%) [8]: 9%
Population Membrane Permeable-Phenotype (%) [8]: 52%
Population Mitochondria Different-Phenotype (%) [8]: 91%
Population Mitotic Cells (%) [8]: 26%
Population Normal (%) [8]: 90%
Population Pyknosed Nuclei (%) [8]: 27%
Population Tubulin-Different-Phenotype (%) [8]: 91%
Total Cell Count [8]: 93
Population Apoptotic (%) [9]: 82%
Population Fragmented Nuclei (%) [9]: 26%
Population Healthy Nuclei (%) [9]: 54%
Population Hoechst High Intensity Objects (%) [9]: 3%
Population Membrane Permeable-Phenotype (%) [9]: 3%
Population Mitochondria Different-Phenotype (%) [9]: 5%
Population Mitotic Cells (%) [9]: 17%
Population Normal (%) [9]: 96%
Population Pyknosed Nuclei (%) [9]: 19%
Population Tubulin-Different-Phenotype (%) [9]: 3%
Total Cell Count [9]: 242
Population Apoptotic (%) [10]: 85%
Population Fragmented Nuclei (%) [10]: 17%
Population Healthy Nuclei (%) [10]: 64%
Population Hoechst High Intensity Objects (%) [10]: 4%
Population Mitochondria Different-Phenotype (%) [10]: 1%
Population Mitotic Cells (%) [10]: 14%
Population Normal (%) [10]: 95%
Population Pyknosed Nuclei (%) [10]: 17%
Population Tubulin-Different-Phenotype (%) [10]: 1%
Total Cell Count [10]: 123
Population Apoptotic (%) [11]: 92%
Population Fragmented Nuclei (%) [11]: 41%
Population Healthy Nuclei (%) [11]: 39%
Population Hoechst High Intensity Objects (%) [11]: 6%
Population Membrane Permeable-Phenotype (%) [11]: 31%
Population Mitochondria Different-Phenotype (%) [11]: 43%
Population Mitotic Cells (%) [11]: 7%
Population Normal (%) [11]: 93%
Population Pyknosed Nuclei (%) [11]: 18%
Population Tubulin-Different-Phenotype (%) [11]: 23%
Total Cell Count [11]: 221
Population Apoptotic (%) [12]: 94%
Population Fragmented Nuclei (%) [12]: 29%
Population Healthy Nuclei (%) [12]: 32%
Population Hoechst High Intensity Objects (%) [12]: 10%
Population Membrane Permeable-Phenotype (%) [12]: 38%
Population Mitochondria Different-Phenotype (%) [12]: 70%
Population Mitotic Cells (%) [12]: 5%
Population Normal (%) [12]: 89%
Population Pyknosed Nuclei (%) [12]: 37%
Population Tubulin-Different-Phenotype (%) [12]: 48%
Total Cell Count [12]: 105
